# Screens (PubChem)
# Hits are enriched below; roughly 4.9% of the tested compounds scored in any of these assays.
# NPY Y2 blocker – blocks the human neuropeptide Y Y2 receptor; P49146; NPY-Y2 expressing cells, antagonist mode; inhibition, % at 2.7 µM; 140,000 tested, 0.99% active; AID 793; in the data active means inhibition above about 17%;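 further: 0% = vehicle with agonist challenge and 100% = reference antagonist with challenge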
# Target sequence (P49146 whole entry, looked up): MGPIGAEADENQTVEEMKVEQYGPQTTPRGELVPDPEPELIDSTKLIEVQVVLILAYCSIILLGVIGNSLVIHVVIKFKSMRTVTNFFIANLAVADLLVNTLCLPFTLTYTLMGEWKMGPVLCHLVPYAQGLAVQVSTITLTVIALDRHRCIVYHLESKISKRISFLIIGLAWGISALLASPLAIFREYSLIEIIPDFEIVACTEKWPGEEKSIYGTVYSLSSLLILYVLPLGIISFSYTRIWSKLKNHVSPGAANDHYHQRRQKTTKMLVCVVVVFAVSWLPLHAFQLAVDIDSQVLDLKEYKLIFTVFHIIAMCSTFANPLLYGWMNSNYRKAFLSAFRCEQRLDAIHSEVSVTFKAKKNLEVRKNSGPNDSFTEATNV
# WT yeast gro inh – growth inhibition of WT yeast, mitochondrial fusion screen. mitochondrial fusion phenotypic screen, WT strain. inhibition, % at 10 µM. 190,000 tested, 2.1% active. AID 1362; in the data active means inhibition above about 58%; tested in S. cerevisiae
# NPY2 pot ag – human NPY-Y2 potentiation or agonism, primary screen; P49146; cells expressing NPY-Y2, potentiator/agonist read-out; activation, % at 3.6 µM; 220,000 tested, 0.45% active; AID 1359; in the data active means activation above about 27%;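 further: cells stimulated with NPY near EC25 plus isoproterenol at EC100; 0% = vehicle plus submaximal agonist and 100% = vehicle plus saturating agonist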
# RAM inhibit – yeast RAM network inhibition | inhibition, % at 50 µM | 190,000 tested, 1.8% active | S. cerevisiae dse1pr::URA3 reporter, 5-FOA growth OD615, 2 d; analog-sensitive cbk1-as2 kinase mutant strain | AID 868;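 active means inhibition above a set limit, 3 SD over mean compound inhibition, cut at about 8.4% in these data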;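 further: 0% = DMSO-only wells with no growth and 100% = 10 µM 1-NA-PP1 full growth; inhibition rescues growth on 5-FOA so higher OD means more RAM inhibition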
# NPY-Y1 PAM-ag – human NPY-Y1 potentiation or agonism, primary screen. activation, % at 3.6 µM. AID 1304. P25929. NPY-Y1 expressing cells, potentiator/agonist activation. 220,000 tested, 0.37% active; in the data active means activation above about 33%, passing the limit was not always enough;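 further: cells stimulated with NPY at EC10 then isoproterenol at EC100; 0% = low agonist plus stimulus and 100% = saturating agonist plus stimulus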
# NPY-Y1 antag – antagonists of human neuropeptide Y receptor Y1; P25929; HEK293-CNG Y1 cells, membrane potential fluorescence; NPY at EC95, then isoproterenol; inhibition, % at 3.6 µM; 200,000 tested, 1% active; AID 1040;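 active means inhibition above the campaign mean inhibition of all tested compounds plus 3 SD, cut at about 20% in these data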;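 further: 0% = DMSO wells given NPY plus isoproterenol and 100% = isoproterenol alone without NPY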
#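 Test system – HEK293 Y1/CNG channel cell line · Also added – NPY agonist 25 nM, then isoproterenol 1 µM plus Ro 20-1724 25 µM · Compound dosing – one concentration, 3.6 µM, in 0.4% DMSO · Schedule – compound incubation 1 h at room temperature, readout 45 min post-stimulation · Technique – fluorescence, membrane potential probe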
# RAM 5-FOA – restores 5-FOA growth of efflux-deficient yeast; shares compounds with RAM inhibit; S. cerevisiae efflux-deficient reporter strain, 5-FOA growth OD615, 2 days; max inhibition, %; 1,200 tested, under 10 active; AID 1305; call rule not given here;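 further: plate controls were vehicle for no effect and reference inhibitor for full effect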
# An asterisk follows results filed as active; . = no result shown.
SMILES,NPY Y2 blocker,WT yeast gro inh,NPY2 pot ag,RAM inhibit,NPY-Y1 PAM-ag,NPY-Y1 antag,RAM 5-FOA
COc1ccc(C(=O)/C=C/c2ccc(OC)c(COc3ccc(F)cc3)c2)cc1,-0.5,-11.2,2.5,18.4*,-21.9,6.5,3.4
CC1CCCN(CCCNC(=O)CCn2nc(-c3ccccc3)ccc2=O)C1 (configuration not stated),-0.7,-11.1,5.7,0.5,8.3,5.0,.
O=C(CN(CCc1ccccc1)C(=O)CNS(=O)(=O)c1ccc(F)cc1)NCc1ccco1,-0.9,-2.6,-0.4,0.7,-1.0,-1.0,.
COc1cccc(/C=C2\SC(=S)N(C(Cc3ccccc3)C(=O)O)C2=O)c1 (configuration not stated),.,-22.5,-11.9,12.2*,-11.0,3.5,0.6
Cn1c(=O)c2c(SCC(=O)Nc3ccc4c(c3)OCCO4)nc(CC(C)(C)C)nc2n(C)c1=O,2.7,-10.6,10.8,5.0,-11.5,6.2,.
CC(C)CC(=O)Nc1sc2c(c1C#N)CC(C)(C)NC2(C)C,4.4,6.1,-18.2,0.3,-4.2,8.8,.
Cc1ccc(OCCn2cc(/C=C(\C#N)C(=O)NCC3CCCO3)c3ccccc32)cc1 (configuration not stated),6.7,9.2,6.4,14.0*,-14.7,9.4,6.5
CCCNS(=O)(=O)c1ccc(CCC(=O)Nc2cc(Cl)ccc2Oc2ccccc2)cc1,1.0,8.1,-13.9,11.6*,26.2,-2.4,5.2
COc1ccc(C2NC(=O)NC(C)=C2C(=O)Nc2cc(C)ccc2C)cc1OC (configuration not stated),0.6,-14.2,2.8,11.8*,-3.8,-2.9,4.3
O=C(O)CCCC(=O)Nc1cccc(C(=O)Nc2ccccc2C(=O)O)c1,.,17.8,4.7,0.0,8.1,-1.2,.
CCc1ccccc1NC(=O)/C(C#N)=C/c1ccc(Sc2ccccc2)o1,10.3,36.6,-17.5,16.4*,-25.1,11.7,2.5
Cc1cnn(-c2nc(-c3ccccc3)cc(-c3ccccc3)n2)c1,.,41.0,-20.3,14.1*,-26.7,10.6,1.0
CCOc1cc(/C=N/N=C2/NC(=O)C(CC(=O)O)S2)ccc1OS(=O)(=O)c1ccc(C)cc1 (configuration not stated),.,-8.7,3.7,12.3*,3.0,2.4,1.7
COc1ccccc1-n1cnc2c(c1=O)c1nc3ccccc3nc1n2-c1ccc(C)cc1,4.4,29.2,1.1,11.4*,12.3,5.1,3.2
CCCOP(=O)(c1ccc(N(C)C)cc1)C(Nc1ccccc1)c1ccc(N(C)C)cc1 (configuration not stated),0.3,17.8,7.3,-1.4,1.6,0.3,.
NC(=O)c1c(NC(=O)c2ccncc2)sc2c1CCCC2,.,-5.1,3.2,5.5,-2.5,-7.2,.
Cc1ccccc1C(=O)NC(=S)Nc1ccc(Oc2ccc(Cl)cc2)cc1,0.6,42.8,7.5,13.1*,-3.6,-2.4,3.3
CCOC(=O)C(C)(C)Sc1nc2c(cnn2-c2ccc(Cl)cc2)c(=O)[nH]1,2.2,-6.3,4.1,13.6*,12.3,-0.8,2.8
O=C(Nc1ccc(CN2CCCCC2)cc1)c1c(F)c(F)c(F)c(F)c1F,.,-14.6,-5.1,3.5,3.6,2.5,.
O=[N+]([O-])c1ccc(C2CCCC/C2=N/OCc2ccc(F)cc2)c([N+](=O)[O-])c1 (configuration not stated),11.8,14.5,-14.6,12.8*,-15.4,12.4,1.5
COc1cc(C(=O)Oc2cccc(C)c2)cc(OC)c1OC,4.3,6.0,-2.2,0.0,-5.2,3.1,.
COCCn1c(SCc2csc(-c3ccccc3)n2)nc2ccccc21,6.2,39.6,-0.5,0.9,6.8,6.5,.
CC(C)CNS(=O)(=O)c1ccc(CCC(=O)Nc2cc(Cl)ccc2Oc2ccccc2)cc1,1.6,17.8,1.5,12.5*,21.0,-6.5,2.7
Cc1cc(C(=O)COc2ccc(Cl)cc2Br)c(C)n1C,.,10.1,-18.2,11.7*,-24.8,10.7,2.6
Cc1ccc(CNC(=O)CNC(=S)N(Cc2ccccc2)Cc2ccccc2F)cc1,.,73.8*,-19.5,11.5*,-31.2,-3.1,4.4
SMILES,NPY Y2 blocker,WT yeast gro inh,NPY2 pot ag,RAM inhibit,NPY-Y1 PAM-ag,NPY-Y1 antag,RAM 5-FOA
COc1ccccc1-c1noc(CCC(=O)Nc2cccc(C(F)(F)F)c2)n1,-1.9,-0.2,3.4,22.6*,1.1,-1.7,1.1
CC1=CC(C)(C)N(C(=O)CN2C(=O)c3ccccc3C2=O)c2ccc(C)cc21,2.1,19.1,-11.9,-0.9,0.0,0.6,.
COc1cccc(-n2nnc3c(=O)n(Cc4cccc(C)c4)cnc32)c1,.,27.9,.,.,.,.,.
CCN(CC)S(=O)(=O)c1ccc(NCC2COc3ccccc3O2)c([N+](=O)[O-])c1 (configuration not stated),1.7,-1.0,17.2,17.4*,-2.9,2.6,3.3
Cc1ccccc1CC1(CO)CCCN(Cc2cn[nH]c2-c2ccccc2)C1 (configuration not stated),.,12.1,-25.5,1.3,0.2,4.1,.
O=C1c2oc3ccccc3c(=O)c2C(c2cccc(Br)c2)N1Cc1ccco1 (configuration not stated),1.2,1.0,-1.2,2.5,-4.4,3.9,.
O=C(Cc1ccccc1)NCCC1=CCCCC1,7.3,-2.9,5.4,-0.4,-3.3,0.9,.
N#CC(c1ccc(F)cc1)c1ccc(C(=O)c2ccccc2)cc1 (configuration not stated),5.4,16.4,-4.5,16.5*,-27.4,2.1,3.6
CCOc1ccccc1NC(=O)C(OC(=O)c1ccc(CC)cc1)c1ccccc1 (configuration not stated),2.8,7.0,14.4,14.7*,7.9,5.8,4.2
COc1ccc(OC)c(/C=C/C(=O)c2ccc(Cl)cc2)c1,0.6,-14.6,-3.6,13.2*,10.8,5.6,4.8
O=S(=O)(Nc1ccc(N=Nc2ccccc2)cc1)c1ccccc1,-2.2,-4.5,8.3,1.5,20.1,-2.5,.
CC(C(=O)N1CCOCC1)N1C(=O)C2C3CC(C(Br)C3Br)C2C1=O (configuration not stated),-1.1,14.4,-0.4,2.1,-15.8,3.1,.
Cc1c(Br)c([N+](=O)[O-])nn1CC(=O)NCc1cccs1,6.4,12.0,-6.0,0.7,-14.5,0.5,.
COCCCN1C(=O)C(O)=C(C(=O)c2ccco2)C1c1ccccc1 (configuration not stated),2.3,10.8,1.8,3.7,8.9,4.6,.
COC(=O)c1c(CSc2ccc(C)c(C)c2)noc1C(=O)NCc1ccc(OC)cc1,21.6*,6.7,-34.7,12.1*,-14.9,23.0*,1.9
Nc1ncnc(Nc2cc(C(F)(F)F)cc(C(F)(F)F)c2)n1,.,.,11.4,.,1.7,.,.
CCOC(=O)c1c(C)nc2ccccc2c1-c1ccccc1,10.0,-6.0,-3.0,-0.1,12.9,6.5,.
Cc1cc(CC(C)C)n(-c2nc3ccccc3c(=O)n2OCC(=O)N(C)C)n1,5.1,-4.0,2.8,-0.4,-12.5,-5.3,.
CCOC(=O)c1c(NC(=O)CN2CCCc3ccccc32)sc(C)c1CC,2.0,-3.4,-6.8,15.2*,-11.3,-0.5,4.5
Cc1ccc(S(=O)(=O)c2c(C)cc(C)nc2Cl)cc1,0.9,2.9,7.6,-0.6,-3.2,2.2,.
c1ccc2c(CNCCN3CCOCC3)cccc2c1,3.8,.,12.5,2.0,-24.1,4.8,.
COc1ccc(/C=N/Nc2nc3ccccc3s2)cc1O,.,31.3,-11.1,-1.6,8.0,-4.3,.
